In brackets after ≈: the same amount, converted by molar mass.
Key:
[1] = tested on: Staphylococcus aureus; experiment: Inhibition of NorA-mediated efflux in Staphylococcus aureus K2361; type: functional, organism-based
[2] = tested on: Staphylococcus aureus; experiment: Inhibition of MepA-mediated efflux in Staphylococcus aureus K2886; type: functional, organism-based
Procedure, shortened: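 Efflux from MepA-overexpressing S. aureus K2886, done in duplicate. Reported as mean total efflux over a 5 min time course.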

[3] = tested on: Staphylococcus aureus; experiment: Antimicrobial activity against Staphylococcus aureus K1902; type: functional
[4] = tested on: Staphylococcus aureus; experiment: Antimicrobial activity against Staphylococcus aureus K2361 over expressing NorA efflux pump; type: functional
[5] = tested on: Staphylococcus aureus; experiment: Antimicrobial activity against Staphylococcus aureus K2885; type: functional
[6] = tested on: Staphylococcus aureus; experiment: Antimicrobial activity against Staphylococcus aureus K2886 over expressing MepA efflux pump; type: functional
[7] = tested on: Pseudomonas aeruginosa; experiment: Antimicrobial activity against Pseudomonas aeruginosa K3082; type: functional
[8] = tested on: Pseudomonas aeruginosa; experiment: Antimicrobial activity against Pseudomonas aeruginosa K2184 over expressing MexB efflux pump; type: functional
[9] = tested on: Escherichia coli; experiment: Antimicrobial activity against Escherichia coli K2201; type: functional
[10] = tested on: Staphylococcus aureus; experiment: Inhibition of NorA efflux pump in Staphylococcus aureus K2361 at 0.50 assessed as fold reduction in ethidium bromide minimum inhibitory concentration; type: functional; parameters: concentration or dose not given beside the values
[11] = tested on: Staphylococcus aureus; experiment: Inhibition of NorA efflux pump in Staphylococcus aureus K2361 at 0.79 uM MIC assessed as fold reduction in ethidium bromide minimum inhibitory concentration; type: functional
Procedure, shortened: (§1)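 Ethidium bromide MIC was determined for the pump-expressing S. aureus strain, alone and with the efflux inhibitor added at 1/4 or 1/2 of the inhibitor's own MIC against that strain. Potentiation is expressed as fold lowering of the ethidium bromide MIC. Parent strains SA-K1902 and SA-K2885 were tested in the same way at 1/2 MIC.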

[12] = tested on: Staphylococcus aureus; experiment: Inhibition of MepA efflux pump in Staphylococcus aureus K2886 at 0.39 uM assessed as fold reduction in ethidium bromide minimum inhibitory concentration; type: functional; procedure, shortened: as §1
[13] = tested on: Escherichia coli; experiment: Antimicrobial activity against Escherichia coli K2203 over expressing AcrB efflux pump
[14] = tested on: Staphylococcus aureus; experiment: Inhibition of MepA efflux pump in Staphylococcus aureus K2886 at 1/2 MIC assessed as fold reduction in ethidium bromide minimum inhibitory concentration
[15] = tested on: Staphylococcus aureus; experiment: Inhibition of NorA efflux pump in Staphylococcus aureus K2361 at 8.32 uM assessed as fold reduction in ethidium bromide minimum inhibitory concentration; type: functional
[16] = tested on: Staphylococcus aureus; experiment: Inhibition of MepA efflux pump in Staphylococcus aureus K2886 at 4.16 uM assessed as fold reduction in ethidium bromide minimum inhibitory concentration; type: functional
[17] = tested on: Staphylococcus aureus; experiment: Inhibition of MepA efflux pump in Staphylococcus aureus K2886 at 0.50 uM assessed as fold reduction in ethidium bromide minimum inhibitory concentration; type: functional
[18] = tested on: Staphylococcus aureus; experiment: Inhibition of NorA efflux pump in Staphylococcus aureus K2361 at 8.21 uM MIC assessed as fold reduction in ethidium bromide minimum inhibitory concentration; type: functional
[19] = tested on: Staphylococcus aureus; experiment: Inhibition of MepA efflux pump in Staphylococcus aureus K2886 at 4.1 uM MIC assessed as fold reduction in ethidium bromide minimum inhibitory concentration; type: functional
[20] = tested on: Staphylococcus aureus; experiment: Inhibition of NorA efflux pump in Staphylococcus aureus K2361 at 1.58 uM MIC assessed as fold reduction in ethidium bromide minimum inhibitory concentration; type: functional
[21] = tested on: Staphylococcus aureus; experiment: Inhibition of MepA efflux pump in Staphylococcus aureus K2886 at 1.58 uM MIC assessed as fold reduction in ethidium bromide minimum inhibitory concentration; type: functional

Compound | IC50 [1] [µM] | IC50 [2] [µM] | MIC [3] [µg/mL] | MIC [4] [µg/mL] | MIC [5] [µg/mL] | MIC [6] [µg/mL] | MIC [7] [µg/mL] | MIC [8] [µg/mL] | MIC [9] [µg/mL] | Fold change [10] | other results
Fc1ccc([C@@H]2CCNC[C@H]2CNc2ccccc2)cc1 | > 50 | – | – | – | – | – | – | – | – | – | –
Fc1ccc([C@@H]2CCNC[C@H]2COc2cc(Br)ccc2Cl)cc1 | < 10 | 13 | 12.5 (≈ 31.4 µM) | 12.5 (≈ 31.4 µM) | 6.25 (≈ 15.7 µM) | 6.25 (≈ 15.7 µM) | 100 (≈ 251 µM) | 100 (≈ 251 µM) | 25 (≈ 62.7 µM) | 32 | Fold change [11]: 4; Fold change [12]: 4; MIC [13]: 50 µg/mL (≈ 125 µM); Fold change [14]: 8
COc1ccc(OC[C@H]2CCCNC2)cc1 | > 50 | – | – | – | – | – | – | – | – | – | –
c1ccc(SC[C@H]2CCCNC2)cc1 | > 50 | – | – | – | – | – | – | – | – | – | –
Clc1ccc(Br)cc1/C=C/[C@H]1CCCNC1 | 45 | < 10 | 100 (≈ 333 µM) | 100 (≈ 333 µM) | 100 (≈ 333 µM) | 50 (≈ 166 µM) | 100 (≈ 333 µM) | 100 (≈ 333 µM) | 50 (≈ 166 µM) | >128 | Fold change [15]: 64; Fold change [16]: 4; MIC [13]: 100 µg/mL (≈ 333 µM); Fold change [14]: 16
c1ccc(NC[C@H]2CCCNC2)cc1 | > 50 | – | – | – | – | – | – | – | – | – | –
Fc1ccc([C@@H]2CCNC[C@H]2COc2ccccc2)cc1 | 22 | – | – | – | – | – | – | – | – | – | –
Fc1ccc([C@@H]2CCNC[C@H]2COc2ccc3c(c2)OCO3)cc1 [PAROXETINE] | 15 | < 10 | – | – | – | – | – | – | – | – | –
c1ccc(OC[C@H]2CCCNC2)cc1 | > 50 | – | – | – | – | – | – | – | – | – | –
Fc1ccc([C@@H]2CCNC[C@H]2CSc2ccccc2)cc1 | 18 | – | – | – | – | – | – | – | – | – | –
Clc1ccc(Br)cc1OC[C@H]1CCCNC1 | 40 | < 10 | 100 (≈ 328 µM) | > 100 | 100 (≈ 328 µM) | > 100 | 100 (≈ 328 µM) | 100 (≈ 328 µM) | 100 (≈ 328 µM) | 64 | Fold change [17]: 8; Fold change [18]: 16; Fold change [19]: 2
Fc1ccc([C@@H]2CCNC[C@H]2/C=C/c2cc(Br)ccc2Cl)cc1 | < 10 | 20 | 25 (≈ 63.3 µM) | 25 (≈ 63.3 µM) | 25 (≈ 63.3 µM) | 25 (≈ 63.3 µM) | 100 (≈ 253 µM) | 100 (≈ 253 µM) | 100 (≈ 253 µM) | 64 | Fold change [20]: 16; Fold change [21]: 4; MIC [13]: 100 µg/mL (≈ 253 µM); Fold change [14]: >32
